In data set [1] the test system is Human immunodeficiency virus 1. In words: Antiviral activity against HIV1 3B infected in human MT2 cells assessed as inhibition of virus replication by MTT assay. Type of data set: functional, organism-based. The following applies: Human immunodeficiency virus 1, 3B. In outline:
(§1)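 HIV-1 (IIIB or RT-variant strain) infection of human MT-2 T-cells. Protection of the infected cells was read out by the MTT colorimetric method.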
For orientation: Formazan colour is commonly taken as a measure of viable cells.

Data set [2] deals with MT2. In words: (§2) Cytotoxicity against human MT2 cells by MTT assay. Type of data set: cell-based. The note with it: mt2.
The subject of data set [3] is Human immunodeficiency virus 1. In words: Antiviral activity against HIV1 reverse transcriptase Y181C mutant infected in human MT2 cells assessed as inhibition of viral replication by MTT assay. Type of data set: functional, organism-based. The following applies: Human immunodeficiency virus 1, MT2. In outline:
as §1

The test system of data set [4] is Human immunodeficiency virus 1. Description: Antiviral activity against HIV1 reverse transcriptase K103N/Y181C double mutant infected in human MT2 cells assessed as inhibition of viral replication by MTT assay. Type of data set: functional, organism-based. The following applies: Human immunodeficiency virus 1, MT2. The method in brief: as §1
In data set [5] the test system is MT2. In words: Cytotoxicity against human MT2 cells infected with HIV1 harboring reverse transcriptase Y181C mutation by MTT assay. Type of data set: cell-based.
The test system of data set [6] is MT2. Description: Cytotoxicity against human MT2 cells infected with HIV1 harboring reverse transcriptase K103N/Y181C mutation by MTT assay. Type of data set: cell-based.
Data set [7] in a line: as §2. Type of data set: cell-based. The note with it: MT2 cells.

Each structure is given as a SMILES string.

For orientation: EC50 means the concentration at which the effect is half-maximal. The CC50 is the concentration at which the toxic effect on the cells reaches its halfway point.

On to `Fc1cccc(F)c1Cc1cnc(Nc2ccc(COc3ccncc3)c(Cl)c2)o1`, for which the EC50 in data set [1] is 0.03 µM. This compound showed a half-maximal cytotoxic concentration (CC50) in the data set on MT2 [2] of 3.8 µM.
In the case of `COCc1ccc(Nc2ncc(Cc3c(F)cccc3F)o2)cc1`, the EC50 in data set [1] came to 2.1 µM. Further, the 50% cytotoxic concentration (CC50) in the data set with MT2 [2] stood at 32 µM.
As for `CSCc1ccc(Nc2ncc(Cc3c(F)cccc3F)o2)cc1`, the EC50 in data set [1] stood at 1.2 µM. In the data set on MT2 [2], this compound yielded a cytotoxic concentration (CC50) above 100 µM.
Consider `O=c1ccn(CCOc2ccc(Nc3ncc(Cc4c(F)cccc4F)o3)cc2)c(=O)[nH]1`, for which the concentration for a half-maximal effect (EC50) in data set [1] is 25 µM. Moreover, in the data set with MT2 [2], it took 73 µM to reach half-maximal cytotoxicity (CC50).
Take `Fc1cccc(F)c1Cc1cnc(Nc2ccc(Oc3ccncc3)cc2)o1`: the EC50 in data set [1] is 0.19 µM; in data set [3], 5 µM; in data set [4], 12 µM. For the same compound, the CC50 with MT2 [2] was 21 µM; with MT2 [5] it was 17 µM; in the data set with MT2 [6], 17 µM.
For the compound `O=c1ncccn1SCCc1ccc(Nc2ncc(Cc3c(F)cccc3F)o2)cc1`, in data set [1], the EC50 amounted to 13 µM. For the same compound, in the data set with MT2 [2], the 50% cytotoxic concentration (CC50) was above 100 µM.
`Clc1cccc(Cl)c1Cc1nnc(Nc2ccc(COCc3ccco3)cc2)o1`: the concentration for a half-maximal effect (EC50) in data set [1] came out at 2.8 µM. For the same compound, half-maximal cytotoxicity in the data set on MT2 [2] (CC50) was put at 12 µM.
As for `Fc1cccc(F)c1Cc1cnc(Nc2ccc(Oc3cccnc3)c(Cl)c2)o1`, the results for the EC50 in data set [3] and in data set [4] were 3.2 µM and 4.5 µM, respectively.
Consider `Cc1cn([C@H]2C=C[C@@H](CO)O2)c(=O)[nH]c1=O` [STAVUDINE], for which the EC50 in data set [1] is 1.4 µM; in data set [3] it was 0.7 µM; in data set [4], 0.5 µM.
In the case of `Cc1cc(C#N)cc(C)c1Oc1nc(Nc2ccc(C#N)cc2)nc(N)c1Br` [ETRAVIRINE], in data set [3], the EC50 worked out at 0.011 µM. Moreover, the half-maximal cytotoxic concentration (CC50) in the data set on MT2 [2], with MT2 [5] and in the data set with MT2 [6] was above 0.1 µM each time.
In the case of `N#Cc1ccc(Nc2ncc(Cc3c(F)cccc3F)o2)cc1Cl`, in data set [1], the EC50 was 0.006 µM.
For `Fc1cccc(F)c1Cc1cnc(Nc2ccc(Oc3cccnc3)c(Br)c2)o1`, in data set [1], the EC50 worked out at 0.034 µM. The CC50 with MT2 [2] came to 7.5 µM.
On the same counts, the results for `COCc1ccc(Nc2ncc(Cc3c(Cl)cccc3Cl)o2)cc1` are 1.2 µM and 8.1 µM.
Regarding `Fc1cccc(F)c1Cc1cnc(Nc2ccc(COCc3ccco3)cc2)o1`, the concentration giving a half-maximal response (EC50) in data set [1] came to 1.6 µM. The compound also registered a 50% cytotoxic concentration (CC50) in the data set with MT2 [2] of 31 µM.
Take `[O-][n+]1ccc(OCc2ccc(Nc3ncc(Cc4c(F)cccc4F)o3)cc2Cl)cc1`: in data set [1], the EC50 came to 0.011 µM. Besides, the CC50 with MT2 [2] was found to be 1.7 µM; in the data set with MT2 [5], 2.7 µM; in the data set on MT2 [6] it was 2.1 µM.
With `COCc1ccc(Nc2nnc(Cc3c(Cl)cccc3Cl)o2)cc1`, the 50% effective concentration (EC50) in data set [1] amounted to 4.3 µM. In addition, it took 100 µM to reach half-maximal cytotoxicity in the data set with MT2 [2] (CC50).
On the same counts, the results for `OCc1ccc(Nc2ncc(Cc3c(F)cccc3F)o2)cc1Cl` are 0.26 µM and 90 µM.
In data set [7], `Cc1ccnc2c1NC(=O)c1cccnc1N2C1CC1` [NEVIRAPINE] registered a 50% cytotoxic concentration (CC50) above 100 µM.
On to `Fc1cccc(F)c1Cc1cnc(Nc2ccc(Oc3ccncc3)c(Cl)c2)o1`, for which the EC50 in data set [1] was 0.12 µM; in data set [3] it was 2.3 µM; in data set [4], 7.2 µM. For the same compound, the CC50 in the data set with MT2 [2] stood at 21 µM; with MT2 [5], 17 µM; in the data set with MT2 [6], 17 µM.
Take `Fc1cccc(F)c1Cc1cnc(Nc2ccc(-c3cccnc3)c(Cl)c2)o1`: the results for the EC50 in data set [1] and in data set [3] were 0.073 µM and 6 µM, respectively. In addition, the values for the 50% cytotoxic concentration (CC50) with MT2 [2], in the data set with MT2 [5] and in the data set with MT2 [6] were 8.9 µM, 15 µM and 12.5 µM, respectively.
`Clc1cccc(Cl)c1Cc1nnc(Nc2ccc(COCc3ccccn3)cc2)o1`: in data set [1], the concentration giving a half-maximal response (EC50) is 5 µM. The half-maximal cytotoxic concentration (CC50) in the data set with MT2 [2] is above 100 µM.
Regarding `Fc1cccc(F)c1Cc1cnc(Nc2ccc(-c3ccncc3)c(Cl)c2)o1`, the EC50 in data set [1] is 0.14 µM; in data set [3], 3.8 µM; in data set [4], 5.6 µM. Also, the figures for the CC50 in the data set on MT2 [2], with MT2 [5] and in the data set on MT2 [6] were 9.3 µM, 11 µM and 9.1 µM, respectively.
With `Fc1cccc(F)c1Cc1cnc(Nc2ccc(COc3ccncc3)cc2)o1`, the EC50 in data set [1] worked out at 0.4 µM. For the same compound, the CC50 in the data set on MT2 [2] is above 100 µM.
On the same counts, the results for `Clc1cccc(Cl)c1Cc1nnc(Nc2ccc(COCc3ccncc3)cc2)o1` are 1.6 µM and 81 µM.
Regarding `Fc1cccc(F)c1Cc1cnc(Nc2ccc(CCOc3ccncc3)cc2)o1`, the half-maximal effective concentration (EC50) in data set [1] was 1.1 µM. In the data set with MT2 [2], this compound yielded a CC50 of 11 µM.
Regarding `OCc1ccc(Nc2ncc(Cc3c(F)cccc3F)o2)cc1`, the concentration giving a half-maximal response (EC50) in data set [1] was found to be 3.8 µM. In addition, the CC50 in the data set with MT2 [2] is above 100 µM.
`Clc1cccc(Cl)c1Cc1nnc(Nc2ccc(COCc3ccsc3)cc2)o1` came in with a CC50 in the data set on MT2 [2] above 100 µM.
In the case of `OCCc1ccc(Nc2ncc(Cc3c(F)cccc3F)o2)cc1`, the EC50 in data set [1] is 2.7 µM. It took 35 µM to reach half-maximal cytotoxicity in the data set with MT2 [2] (CC50).
In the data set on MT2 [2], `Clc1cccc(Cl)c1Cc1nnc(Nc2ccc(COCc3ccoc3)cc2)o1` returned a CC50 of 21 µM.
On the same count and under the same terms, the value for `Clc1cccc(Cl)c1Cc1nnc(Nc2ccc(COCc3ccccc3)cc2)o1` was 84 µM.
Consider `Clc1cccc(Cl)c1Cc1nnc(Nc2ccc(COCc3cccnc3)cc2)o1`, for which, in data set [1], the EC50 was 4.6 µM. The compound also registered a CC50 with MT2 [2] of 81 µM.
For `O=C1Nc2ccc(Cl)cc2[C@@](C#CC2CC2)(C(F)(F)F)O1` [EFAVIRENZ], the CC50 in the data set with MT2 [2], in the data set on MT2 [5] and with MT2 [6] was above 0.1 µM each time.
Turning to `Fc1cccc(F)c1Cc1cnc(Nc2ccc(Oc3cccnc3)cc2)o1`, the EC50 in data set [1] is 0.31 µM. In addition, the CC50 in the data set on MT2 [2] was 22 µM.

The values above are taken from ChEMBL document CHEMBL1156168, “Eastern extension of azoles as non-nucleoside inhibitors of HIV-1 reverse transcriptase; cyano group alternatives” (Bioorg Med Chem Lett, 2010).
